Measured values reported in ChEMBL document CHEMBL1122803, “Folate antagonists. 22. Antimalarial and antibacterial effects of 2,4-diamino-6-quinazolinesulfonamides” (1984).

Columns and labels:
Type in all cases: functional
Plasmodium berghei [1] = test: Antimalarial activity as change in MST for drug-sensitive Plasmodium berghei infected mice (Mus musculus) at 80mg/kg subcutaneous dose over 72h
Plasmodium berghei [2] = test: Antimalarial activity as change in MST for drug-sensitive Plasmodium berghei infected mice (Mus musculus) at 640 mg/kg subcutaneous dose over 72 hr
Plasmodium berghei [3] = test: Antimalarial activity as change in MST for drug-sensitive Plasmodium berghei infected mice (Mus musculus) at 40 mg/kg subcutaneous dose over 72 hr
Plasmodium berghei [4] = test: Antimalarial activity as change in MST against drug-sensitive Plasmodium berghei infected mice (Mus musculus) at 160 mg/kg subcutaneous dose after 72h
Plasmodium berghei [5] = test: Antimalarial activity as change in MST against drug-sensitive Plasmodium berghei infected mice (Mus musculus) at 20 mg/kg subcutaneous dose after 72h
Plasmodium berghei [6] = test: Antimalarial activity as survivor numbers at day 60 for drug-sensitive Plasmodium berghei infected mice (Mus musculus) at 320 mg/kg subcutaneous dose for 72 hr
In short: (§1)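 Mice infected with drug-sensitive P. berghei got one subcutaneous dose in sesame or peanut oil 72 h postinfection. Read-out is the number of mice alive at 60 days postinfection, termed "cured", without subinoculation to confirm parasitological cure. Groups of five per dose, or 10 where indicated.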

Enterococcus faecalis = test: Compound was tested in vitro against Streptococcus faecalis MGH-2. by gradient-plate test.
In short: (§2)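 Antibacterial testing in vitro by gradient-plate test. Read-out was the minimum inhibitory concentration, with values exceeding 25 reported as >25.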

Escherichia coli = test: Compound was tested in vitro against Escherichia coli Vogel. by gradient-plate test.; in short: as §2
Shigella sonnei = test: Compound was tested in vitro against Shigella sonnei C-10. by gradient-plate test.; in short: as §2
Plasmodium berghei [7] = test: Antimalarial activity as change in MST for drug-sensitive Plasmodium berghei infected mice (Mus musculus) at 80 mg/kg subcutaneous dose over 72 hr
Plasmodium berghei [8] = test: Antimalarial activity as change in MST against drug-sensitive Plasmodium berghei infected mice (Mus musculus) at 160 mg/kg subcutaneous dose after 72 hr
Plasmodium berghei [9] = test: Antimalarial activity as change in MST against drug-sensitive Plasmodium berghei infected mice (Mus musculus) at 20 mg/kg subcutaneous dose after 72 hr
Plasmodium berghei [10] = test: Antimalarial activity as change in MST for drug-sensitive Plasmodium berghei infected mice (Mus musculus) after 72 hrs at 320 mg/kg subcutaneous dose
Staphylococcus aureus [11] = test: Compound was tested in vitro against […] S 18713 by gradient-plate test.; in short: as §2
Pseudomonas aeruginosa = test: Compound was tested in vitro against Pseudomonas aeruginosa 28. by gradient-plate test.; in short: as §2
[12] = test system: Mycobacterium tuberculosis; test: Compound was tested in vitro against Mycobacterium tuberculosis H37Rv. by gradient-plate test.
In short: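 Mycobacterium tuberculosis tested in vitro by gradient-plate test; minimum inhibitory concentration reported.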

Staphylococcus aureus [13] = test: Compound was tested in vitro against […] U.C-76. by gradient-plate test.; in short: as §2
Plasmodium berghei [14] = test: Antimalarial activity as survivor numbers at day 60 for drug-sensitive Plasmodium berghei infected mice (Mus musculus) at 320 mg/kg over 72 hr; in short: as §1
Plasmodium berghei [15] = test: Antimalarial activity as toxic deaths 2-5 days post infection for drug-sensitive Plasmodium berghei infected mice (Mus musculus) at 320 mg/kg subcutaneous dose over 72 hr
In short: (§3)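 P. berghei (drug-sensitive) infected mice dosed once subcutaneously 72 h postinfection, compound in sesame or peanut oil. Read-out is the count of deaths on days 2–5 after infection, attributed to drug toxicity. Five animals per dose level, or 10 where indicated.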

Plasmodium berghei [16] = test: Antimalarial activity as survivor numbers at day 60 for drug-sensitive Plasmodium berghei infected mice (Mus musculus) at 80 mg/kg subcutaneous dose over 72 hr; in short: as §1
Plasmodium berghei [17] = test: Antimalarial activity as survivor numbers at day 60 for drug-sensitive Plasmodium berghei infected mice (Mus musculus) at 320 mg/kg subcutaneous dose over 72 hr; in short: as §1
Plasmodium berghei [18] = test: Antimalarial activity as survivor numbers at day 60 against drug-sensitive Plasmodium berghei infected mice (Mus musculus) at 20 mg/kg subcutaneous dose after 72 hr; in short: as §1
Plasmodium berghei [19] = test: Antimalarial activity as toxic deaths 2-5 days post infection for drug-sensitive Plasmodium berghei infected mice (Mus musculus) at 640 mg/kg subcutaneous dose over 72 hr; in short: as §3
Plasmodium berghei [20] = test: Antimalarial activity as survivor numbers at day 60 against drug-sensitive Plasmodium berghei infected mice (Mus musculus) at 160 mg/kg subcutaneous dose after 72 hr; in short: as §1
Plasmodium berghei [21] = test: Antimalarial activity as survivor number at day 60 for drug-sensitive Plasmodium berghei infected mice (Mus musculus) at 640 mg/kg subcutaneous dose over 72 hr; in short: as §1

Compound | Delta MST (Plasmodium berghei [1]) [days] | Delta MST (Plasmodium berghei [2]) [days] | Delta MST (Plasmodium berghei [3]) [days] | Delta MST (Plasmodium berghei [4]) [days] | Delta MST (Plasmodium berghei [5]) [days] | Delta MST (Plasmodium berghei [7]) [days] | Delta MST (Plasmodium berghei [8]) [days] | Delta MST (Plasmodium berghei [9]) [days] | Delta MST (Plasmodium berghei [10]) [days] | further results
CCN(CC)S(=O)(=O)c1ccc2nc(N)nc(N)c2c1 | 4.3 | 5 | 3.3 | 9.4 | 0.7 | – | – | – | – | Delta MST (Plasmodium berghei [6]): 5 days
Nc1nc(N)c2cc(S(=O)(=O)N3CCc4ccccc4C3)ccc2n1 | – | 6.3 | 0.3 | – | – | 0.7 | 0.7 | 0.3 | 3.9 | MIC (Enterococcus faecalis): > 25 µg/mL; MIC (Escherichia coli): > 25 µg/mL; MIC (Shigella sonnei): > 25 µg/mL; MIC (Staphylococcus aureus [11]): > 25 µg/mL; MIC (Pseudomonas aeruginosa): > 25 µg/mL; MIC [12]: > 25 µg/mL; MIC (Staphylococcus aureus [13]): > 25 µg/mL
CN(C)S(=O)(=O)c1ccc2nc(N)nc(N)c2c1 | 16.1 | – | 8.7 | 15.9 | 7.3 | – | – | – | – | Delta MST (Plasmodium berghei [14]): 5 days
CC1(C)N=C(N)N=C(N)N1c1ccc(Cl)cc1.Cl [CHLORCYCLOGUANIL HYDROCHLORIDE] | – | 5 | 13.4 | – | – | 21.6 | 5 | 7.9 | 3 | –
CCc1nc(N)nc(N)c1-c1ccc(Cl)cc1 [PYRIMETHAMINE] | – | – | 1 | – | – | – | – | – | – | toxic deaths (Plasmodium berghei [15]): 3; survivors at day 60 (Plasmodium berghei [16]): 3; survivors at day 60 (Plasmodium berghei [17]): 2; Delta MST (Plasmodium berghei [18]): 7.7 days; toxic deaths (Plasmodium berghei [19]): 2; survivors at day 60 (Plasmodium berghei [20]): 5; survivors at day 60 (Plasmodium berghei [21]): 1
